Assay outcomes (PubChem)
Hits are enriched below; roughly 1.9% of the tested compounds scored in any of these assays.
SKBR3 24h inh – SK-BR-3 proliferation inhibitors. SK-BR-3 viability, CellTiter-Glo ATP luminescence, 24 h; active compounds read low. viability, % at 10 µM. hit rate 0.47% among 41,000. AID 847;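 active = viability at or below the median of all test compounds minus 3 SD, in both replicates if run twice, cut at about 45% in these data; inconclusive = duplicate replicates that disagree with each other; inactive = viability above that cutoff in every replicate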
Jurkat tox 60K – cytotoxicity toward Jurkat cells. Jurkat E6.1 viability, ATP luminescence, 48 h. inhibition, % at 4 µM. hit rate 1.2% among 56,000;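 active = inhibition above the mean inhibition of all tested compounds plus 3 SD, cut at about 28% in these data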
S1P1 ag-PAM – activates or potentiates agonism at human S1P1 receptor; P21453; S1P1 CRE-bla cells, forskolin, beta-lactamase FRET, potentiator mode; S1P1 agonist co-added at EC20, 2 nM; 100% = saturating reference agonist, 0% = basal; activation, % at 9.5 µM; hit rate 0.57% among 56,000; AID 449;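 active = activation above a cutoff set at the mean activation of all tested compounds plus 3 SD, cut at about 54% in these data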;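 also: forskolin at 4 µM as EC80 and the EC20 agonist is SEW2871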
Target sequence (P21453 whole entry, looked up): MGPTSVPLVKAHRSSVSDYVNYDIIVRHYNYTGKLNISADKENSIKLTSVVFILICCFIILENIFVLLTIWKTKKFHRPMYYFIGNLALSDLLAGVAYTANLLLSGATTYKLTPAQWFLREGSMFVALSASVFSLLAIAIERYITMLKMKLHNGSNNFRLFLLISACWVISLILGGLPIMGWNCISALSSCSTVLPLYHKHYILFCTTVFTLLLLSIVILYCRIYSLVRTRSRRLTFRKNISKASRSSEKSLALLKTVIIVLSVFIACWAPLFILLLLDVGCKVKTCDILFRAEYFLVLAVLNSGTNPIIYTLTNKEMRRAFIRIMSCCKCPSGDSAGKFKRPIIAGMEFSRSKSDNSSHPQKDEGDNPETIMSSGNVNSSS
HEK293 NFkB inh – inhibitors of the PMA/ionomycin-induced NF-kB reporter in HEK293 cells; hit rate 0.21% among 62,000; AID 465; inhibition, % at 3 µM; HEK-293 NF-kB luciferase reporter, luminescence;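 active = inhibition above the mean of all tested compounds plus 3 SD, cut at about 40% in these data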
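System: NF-kB luciferase reporter HEK-293 cells | Replication: Single test | Control set: DMSO vs reference inhibitor | Evaluation: % inhibition | Schedule: 1 h pretreatment, 16 h stimulation, 37 °C | Probe or stimulus: PMA with ionomycin | Compound dosing: One dose, 3 µM | Detection: Luciferase luminescence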
Of the large screens only hits and unclear results are named; the others gave an inactive call.

N=c1n(CCN2CCCCC2)c2ccccc2n1CC(O)c1cccc(Br)c1 (stereo not drawn)	SKBR3 24h inh 44
OC1(c2cccc(C(F)(F)F)c2)CCN(c2ncnc3c2[nH]c2ccc(F)cc23)CC1	Jurkat tox 60K 53, S1P1 ag-PAM 100
COc1cc(C2/C(=C(/O)c3ccc(F)cc3)C(=O)C(=O)N2CCCC(=O)O)ccc1O (stereo not drawn)	none
CCOC(=O)C1=C(N)n2c(s/c(=C\c3cccs3)c2=O)=C(C(=O)OCC)C1c1cccs1 (stereo not drawn)	Jurkat tox 60K 85.6
CC(=O)Nc1cccc(Oc2ccc(-c3noc(C)n3)cc2)c1	none (no result: SKBR3 24h inh, Jurkat tox 60K, S1P1 ag-PAM)
COc1cccc(C2CC(=O)Nc3cc4c(cc32)OCCO4)c1OC(C)C (stereo not drawn)	none (no result: SKBR3 24h inh)
CCCOc1cccc(C2C(C(=O)c3ccc(C)o3)=C(O)C(=O)N2CCCN(C)C)c1 (stereo not drawn)	none (no result: Jurkat tox 60K, HEK293 NFkB inh)
COc1ccc(-c2cc(N)n(S(=O)(=O)c3c(F)c(F)c(F)c(F)c3F)n2)cc1OC	Jurkat tox 60K 88 (no result: SKBR3 24h inh)
COc1ccc(-c2cc(C(F)(F)F)nc(SCC(=O)Nc3cc(C)on3)n2)cc1OC	none
COc1ccc(C2=CC(c3ccc(OC)c(OC)c3)n3nnnc3N2)c(OC)c1 (stereo not drawn)	none
CCOC(=O)COc1ccc(S(=O)(=O)N2CCc3ccccc3C2)cc1	none
N#Cc1cc2c(nc1SCC(=O)Nc1sc3c(c1C#N)CCC3)CCCCC2	none
COC(=O)c1ccc(C(=O)OC)c(NC(=O)c2ocnc2C)c1	none (no result: SKBR3 24h inh, Jurkat tox 60K, S1P1 ag-PAM)
O=C(/C=C\Nc1ccc2c(c1)OCO2)c1ccccn1	HEK293 NFkB inh 48.0 (no result: SKBR3 24h inh)
COc1ccccc1-c1noc(-c2ccccc2)n1	none
O=C(CCC1CCCCC1)Nc1ccccc1O	none (no result: S1P1 ag-PAM)
COc1cc(CN2CCN(c3cccc(Cl)c3)CC2)cc(OC)c1OC	Jurkat tox 60K 81
Cc1nc2ccc3nc(NC(=O)C4COc5ccccc5O4)sc3c2s1 (stereo not drawn)	S1P1 ag-PAM 66.7 (no result: SKBR3 24h inh)
Cc1cccc(-n2c(CCCN3C(=O)c4ccccc4C3=O)nc3ccccc3c2=O)n1	none
CC1(C)CC(NC(=O)C23CCC(C)(C(=O)C2)C3(C)C)CC(C)(C)N1 (stereo not drawn)	none
c1ccc2c(CCNc3ncnc4nc[nH]c34)c[nH]c2c1	Jurkat tox 60K 87.6 (no result: SKBR3 24h inh)
Cc1ccc(S(=O)(=O)C2(C(=O)N3CCCCC3C)CC2)cc1 (stereo not drawn)	none (no result: SKBR3 24h inh)
C/C(N)=C(/C#N)C(=O)CSc1nnnn1-c1ccc(C)cc1C	Jurkat tox 60K 30 (no result: SKBR3 24h inh)
N=c1n(CCN2CCCC2)c2ccccc2n1CC(O)c1ccco1 (stereo not drawn)	none
Cc1cc(C)cc(-c2nc(-c3ccncc3)no2)c1	S1P1 ag-PAM 105.2 (no result: SKBR3 24h inh)
COc1ccccc1S(=O)(=O)Cc1ccc(C(=O)N2CCN(c3cccc(Cl)c3)CC2)o1	Jurkat tox 60K 81 (no result: SKBR3 24h inh)
Cc1cnn(C(=S)NCC2CCCO2)c1 (stereo not drawn)	none
CNC(=O)c1cc2c(=O)n3cccc(C)c3nc2n1C	none
COc1ccc(-n2cnc3c(cnn3CCC#N)c2=N)cc1	none (no result: SKBR3 24h inh)
COC(=O)c1ccc(Oc2ccc3nnc(C)n3n2)cc1	none (no result: SKBR3 24h inh)
COc1ccc(Nc2ccc3c(c2)=NC2(CCCCC2)[N+]=3[O-])cc1	SKBR3 24h inh 3.2 (no result: Jurkat tox 60K, S1P1 ag-PAM, HEK293 NFkB inh)
Cc1c(NC(=O)CSc2nc(-c3ccco3)cc(C(F)(F)F)n2)c(=O)n(-c2ccccc2)n1C	none
CCCCOc1ncnc2c1[nH]c1ccccc12	Jurkat tox 60K 76.5
CN(c1ccccc1C(=O)O)S(C)(=O)=O	none
COc1ccc(-n2nnnc2SCC(=O)c2cccc(OC)c2)cc1	none
N#CC1=C2SCC(O)(c3ccccc3)N2C(=O)CC1c1cccs1 (stereo not drawn)	Jurkat tox 60K 78.7, HEK293 NFkB inh 47.5 (no result: SKBR3 24h inh)
COc1ccc(S(=O)(=O)n2nc(-c3cc(OC)c(OC)c(OC)c3)cc2N)cc1OC	none (no result: SKBR3 24h inh)
CC(=O)NC(c1ccco1)c1ccc2cccnc2c1O (stereo not drawn)	Jurkat tox 60K 74 (no result: SKBR3 24h inh)
CNc1oc(-c2ccc(OCc3ccccc3)cc2)nc1C#N	S1P1 ag-PAM 73.3
COc1cccc(C2C=C(c3ccc(OC)cc3OC)Nc3nnnn32)c1 (stereo not drawn)	SKBR3 24h inh inconclusive, Jurkat tox 60K 40.7
Brc1ccc2ncnc(Nc3ccc(N4CCOCC4)cc3)c2c1	S1P1 ag-PAM 60.9
CCOC(=O)c1c(C)c(C(=O)Nc2cc(OC)ccc2OC)c(C)n1CC	Jurkat tox 60K 35.2 (no result: SKBR3 24h inh)
CCOc1cccc2cc(-c3csc(NC(=O)CCC(=O)N4CCN(C)CC4)n3)c(=O)oc12	none (no result: SKBR3 24h inh)
O=C(CS(=O)CC(=O)N(CC(=O)NC1CCCC1)C1CCCC1)Nc1ccc(F)cc1 (stereo not drawn)	none
COC(=O)c1cc(=O)nc2sccn12	none (no result: SKBR3 24h inh, Jurkat tox 60K, S1P1 ag-PAM)
COC(=O)c1ccc(OC(=O)C2CC(=O)N(c3ccc(C)cc3C)C2)cc1 (stereo not drawn)	none
COC(=O)c1ccc(Cl)c(NS(=O)(=O)c2ccc3c(c2)OCCO3)c1	Jurkat tox 60K 58
COc1ccccc1-c1nc(-c2cccc(C)c2)no1	S1P1 ag-PAM 99
O=C(O)c1c(Cl)c(Cl)c(Cl)c(Cl)c1C(=O)N1CCOCC1	none
COc1cccc(C(=O)/C=C/Nc2cc(C)ccc2O)c1	Jurkat tox 60K 64.2
CC(C)c1cc(C(F)(F)F)n2nc(C(=O)Nc3ccc4c(c3)OCO4)cc2n1	S1P1 ag-PAM 101.5
Cc1ccc(C)c2[nH]c(=O)c(CN(CCCN(C)C)C(=O)NCc3ccccc3)cc12	SKBR3 24h inh 44
O=c1c2[nH]c3ccc(F)cc3c2ncn1CCN1CCOCC1	none
O=C(Oc1ccc2c(c1)OCO2)c1cc2c(s1)CCC2	Jurkat tox 60K 43 (no result: SKBR3 24h inh)
CCN1CCN(c2ncc3c(n2)CC(c2cc(OC)c(OC)c(OC)c2)CC3=O)CC1 (stereo not drawn)	Jurkat tox 60K 80.4
CCOC(=O)N1CCN(C(=O)CN(c2ccc(Cl)c(C(F)(F)F)c2)S(C)(=O)=O)CC1	none (no result: Jurkat tox 60K, S1P1 ag-PAM)
CCOC(=O)CSc1nc(N)c(C(=O)Nc2ccc(N(C)C)cc2)s1	none (no result: Jurkat tox 60K, HEK293 NFkB inh)
Cc1cccc(OCC(=O)Nc2cc(C)ccc2O)c1	Jurkat tox 60K 55.2
O=C(Nc1ccncc1)c1cccc(F)c1	none
CCCS(=O)(=O)c1nnnn1-c1cccc(OC)c1	SKBR3 24h inh inconclusive, Jurkat tox 60K 101.3, S1P1 ag-PAM 116.2
Cc1ccc(C2CC(C(F)(F)F)n3ncc(C(=O)NCc4ccco4)c3N2)cc1 (stereo not drawn)	none (no result: SKBR3 24h inh)
Cc1ccc(NC(=O)c2oc3ccccc3c2NC(=O)c2ccc3c(c2)OCO3)cc1	none (no result: SKBR3 24h inh)
CCN1C(=O)c2cccc3c(S(=O)(=O)Nc4ccccn4)ccc1c23	HEK293 NFkB inh 40
O=C(C1CC1)N1CCC(c2nc(-c3ccc(S(=O)(=O)NCC4CCCO4)cc3)no2)CC1 (stereo not drawn)	Jurkat tox 60K 52
CCOc1ccccc1NC(=O)c1cccc(NC(=O)c2ccco2)c1	Jurkat tox 60K 81.3, HEK293 NFkB inh 41.8
Cc1ccc(C)c(/C(O)=C2/C(=O)C(=O)N(CCN3CCOCC3)C2c2ccco2)c1 (stereo not drawn)	none (no result: SKBR3 24h inh)
CN(CC(=O)N1CCc2ccccc21)S(=O)(=O)c1ccc(Br)s1	none (no result: SKBR3 24h inh, Jurkat tox 60K, S1P1 ag-PAM)
